inhibition, Activity and IC50 data for five compounds are collected here from ChEMBL document CHEMBL4387738 (Bioorg Med Chem Lett, 2019).

In experiment [1] the target is Endoplasmic reticulum chaperone BiP (Homo sapiens) (UniProt P11021). Put plainly: Inhibition of GRP78 (26 to 636 residues) (unknown origin) expressed in Escherichia coli BL21 DE3 cells pre-incubated for 10 mins before FITC-NRLLLTG fluorescent peptide addition in presence of 20 uM ADP followed by further incubation for 2 hrs by fluorescence polarization assay. The method in brief:
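Fluorescence polarization competition assay in 384-well format. Full-length GRP78 (0.75 μM) was held in the ADP-bound closed state with FITC-NRLLLTG (100 nM), and loss of polarization was read. DMSO was the negative control and heat-denatured GRP78 the positive control. IC50 was taken from a 10-point dose response.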

Experiment [2] relates to HCT-116. The experiment in a line: Induction of apoptosis in human HCT116 cells assessed as late apoptotic cells at 5 to 25 uM incubated for 24 hrs by Annexin-V-FITC/propidium iodide staining based flow cytometric method relative to taxol. Format: functional, cell-based. The method in brief:
(§1)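 HCT116 cells exposed to 5, 10 or 25 μM for 24 h, then stained with annexin V and propidium iodide and analysed by flow cytometry. DMSO was the negative control and Taxol the apoptosis control. Total apoptosis counted all annexin V-positive cells, early apoptosis was annexin V-positive/PI-negative, and late apoptosis was annexin V/PI double-positive.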

A short description of experiment [3]: Inhibition of bacterial DnaK pre-incubated for 10 mins before FITC-NRLLLTG fluorescent peptide addition in presence of 20 uM ADP followed by further incubation for 2 hrs by fluorescence polarization assay. Also on record: species or system Bacteria. Put shortly: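 Repeat of the GRP78 fluorescence-polarization substrate-binding assay with the bacterial HSP70 DnaK in place of GRP78. The FITC-NRLLLTG peptide binds the substrate-binding domain in the ADP-bound closed state, raising polarization; inhibitors keep polarization low. Compound was tested in dose response and the IC50 derived. DnaK construct and concentration are not given.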

For experiment [4], the system named is HCT-116. The experiment in a line: Induction of apoptosis in human HCT116 cells at 5 to 25 uM incubated for 24 hrs by Annexin-V-FITC/propidium iodide staining based flow cytometric method. Format: functional, cell-based. Put shortly:
as §1

In experiment [5] the test system is HCT-116. The experiment in a line: Induction of apoptosis in human HCT116 cells 25 uM incubated for 16 to 48 hrs by Annexin-V-FITC/propidium iodide staining based flow cytometric method. Format: functional, cell-based. Particulars: TDE = time-dependent effect. The method in brief: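 Time course in HCT116 cells. After treatment, cells were stained with annexin V and propidium iodide and analysed by flow cytometry. Early apoptosis was scored as annexin V+/PI−, late apoptosis as annexin V+/PI+. DMSO served as the negative control and Taxol as the apoptosis control.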

For experiment [6], the system named is HCT-116. Put plainly: Induction of apoptosis in human HCT116 cells assessed as increase in apoptotic cells at 25 uM incubated for 24 hrs by Annexin-V-FITC/propidium iodide staining based flow cytometric method relative to taxol. Format: functional, cell-based. The method in brief: as §1
The test system of experiment [7] is HCT-116. Put plainly: Induction of autophagy in human HCT116 cells assessed as increase in LC3-2 level at 2 to 10 uM after 16 hrs by Western blot analysis.
Experiment [8] concerns HCT-116. The experiment in a line: Induction of apoptosis in human HCT116 cells assessed as apoptotic cells at 10 uM incubated for 24 hrs by Annexin-V-FITC/propidium iodide staining based flow cytometric method relative to taxol. Format: functional, cell-based. Put shortly:
as §1

The test system of experiment [9] is HCT-116. The experiment in a line: Induction of apoptosis in human HCT116 cells assessed as increase in early apoptotic cells at 5 to 25 uM incubated for 24 hrs by Annexin-V-FITC/propidium iodide staining based flow cytometric method relative to taxol. Format: functional, cell-based. The method in brief: as §1
Experiment [10] concerns HCT-116. The experiment in a line: Induction of autophagy in human HCT116 cells assessed as reduction in p62 level at 2 to 10 uM after 16 hrs by Western blot analysis.
Experiment [11] concerns HCT-116. The experiment in a line: Induction of autophagy in human HCT116 cells assessed as reduction in LC3-1 level at 2 to 10 uM after 16 hrs by Western blot analysis.

Structures are written as SMILES. Active and inactive are the calls of the source. No cut-off for these calls is given here.

Sequence of Endoplasmic reticulum chaperone BiP (Homo sapiens) (P11021 whole entry, the tested form may be a part): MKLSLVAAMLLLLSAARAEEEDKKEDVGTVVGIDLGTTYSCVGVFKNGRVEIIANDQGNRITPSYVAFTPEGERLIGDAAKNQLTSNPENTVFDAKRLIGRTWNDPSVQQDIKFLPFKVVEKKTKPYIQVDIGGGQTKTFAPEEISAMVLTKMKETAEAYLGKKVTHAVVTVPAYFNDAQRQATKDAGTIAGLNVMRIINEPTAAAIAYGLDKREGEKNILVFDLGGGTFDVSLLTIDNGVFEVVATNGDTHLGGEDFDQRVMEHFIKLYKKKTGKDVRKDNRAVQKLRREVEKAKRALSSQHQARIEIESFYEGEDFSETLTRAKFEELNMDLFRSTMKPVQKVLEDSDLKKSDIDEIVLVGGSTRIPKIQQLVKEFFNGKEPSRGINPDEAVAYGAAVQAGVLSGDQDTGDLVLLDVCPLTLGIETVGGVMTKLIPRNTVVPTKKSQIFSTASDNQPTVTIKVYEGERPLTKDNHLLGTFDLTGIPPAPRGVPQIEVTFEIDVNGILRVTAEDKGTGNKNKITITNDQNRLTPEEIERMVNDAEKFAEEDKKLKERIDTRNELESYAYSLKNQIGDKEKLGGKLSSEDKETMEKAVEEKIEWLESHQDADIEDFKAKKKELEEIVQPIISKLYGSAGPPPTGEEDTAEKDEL

In the case of `Oc1c(Cl)cc(Cl)cc1Cc1cc(Cl)cc(Cl)c1O`, in experiment [1], the inhibition result was “Active”.

For the compound `Oc1c(Cl)cc(Cl)c(Cl)c1Cc1c(O)c(Cl)cc(Cl)c1Cl` [HEXACHLOROPHENE], the result in the experiment with HCT-116 [2], in the experiment on HCT-116 [6], with HCT-116 [7], with HCT-116 [8], in the experiment with HCT-116 [9] and with HCT-116 [10] was Active. Also, the result with HCT-116 [11] was Active. Besides, in experiment [3], the IC50 came to 51.6 µM. Also, the Activity result in the experiment on HCT-116 [4] is “Dose-dependent effect”; in the experiment with HCT-116 [5], “Tde”. The inhibition result in experiment [1] was “Dose-dependent effect”.

For `Oc1c(Cl)cc(Cl)c(Cl)c1Sc1c(O)c(Cl)cc(Cl)c1Cl`, in experiment [1], the inhibition entry is “Active”.

As to `CC(=O)O[C@H]1C(=O)[C@@]2(C)[C@H]([C@H](OC(=O)c3ccccc3)[C@]3(O)C[C@H](OC(=O)[C@H](O)[C@@H](NC(=O)c4ccccc4)c4ccccc4)C(C)=C1C3(C)C)[C@]1(OC(C)=O)CO[C@@H]1C[C@@H]2O`, in the experiment on HCT-116 [2], the result was Active.

For the compound `Oc1c(Cl)cc(Cl)cc1Sc1cc(Cl)cc(Cl)c1O`, the inhibition result in [1] is “Active”.
